Only some compounds are listed: those with a hit (about 3% of all), similar ones and a draw of the others.
rRNA inh HTS: reduced GFP signal of wild-type E. coli, primary screen, bacterial rRNA inhibitor project, GFP/RFP fluorescence, OD600, single point. E. coli WT GFP vs humanized-ribosome RFP mutants, 24 h; active compounds read low; DMSO median 0, no signal -100. AID 720706, 2013. GFP signal change (wild-type ribosome), % (test concentration not listed). hit rate 1.6% among 350,000;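 active = significant combined selectivity score with lowered wild-type GFP, culture density cut under 30%, mutant RFP and density less affected; inactive = any of these conditions unmet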
SIRT5 inh: SIRT5 desuccinylase inhibitors, primary screen, biochemical, fluorescence imaging, single point, set 5. Purified SirT5, succinyl-peptide AMC, trypsin-coupled fluorescence. inhibition, % at 15 µM. AID 652115, 2013. NAD-dependent protein deacylase sirtuin-5, mitochondrial (Homo sapiens), Q9NXA8. hit rate 1.1% among 330,000; in the data active = inhibition above about 15%; inconclusive = no clear call, values can overlap the other calls
Target sequence (Q9NXA8 whole entry, looked up): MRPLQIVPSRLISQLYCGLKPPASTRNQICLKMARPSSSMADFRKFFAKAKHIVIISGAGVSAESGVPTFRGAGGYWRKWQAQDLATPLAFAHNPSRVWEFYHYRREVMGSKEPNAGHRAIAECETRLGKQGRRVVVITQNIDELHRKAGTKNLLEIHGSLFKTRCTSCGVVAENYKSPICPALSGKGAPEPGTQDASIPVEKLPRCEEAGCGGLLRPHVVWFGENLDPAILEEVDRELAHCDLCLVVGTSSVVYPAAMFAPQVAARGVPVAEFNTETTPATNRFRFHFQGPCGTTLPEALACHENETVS
Cneo AK release: Cryptococcus neoformans cell lysis inducers, primary screen, AK release luminescence, single concentration; C. neoformans lysis, adenylate kinase release luminescence, 4 h; normalised: neutral wells 0, clomiphene wells 100; lysis activity, % at 15 µM; hit rate 0.2% among 360,000; AID 651654, 2012;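 active = mean lysis activity across replicates of at least 80%, whatever share of replicates individually reach that level; inactive = mean lysis activity below 80%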
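Schedule: static 4 h at 37 °C with compound, 1 h detection; system: C. neoformans cells; benchmarks: Clomiphene as positive control; buffer or medium: fresh YPD medium; measure: luminescence rise reflecting yeast cell lysis; measured by: luminescent adenylate kinase detection reagent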
S100A4 inh HTS: inhibitors of S100A4-myosin IIA peptide binding, primary screen, biochemical, fluorescence polarization, TAMRA-MyoIIA peptide. hit rate 0.14% among 360,000. inhibition, % at 10.7 µM;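 active = mean inhibition of at least 70% across replicates, with every replicate also reaching that level; inconclusive = mean inhibition reaches 70% but some replicates fall short; inactive = mean inhibition below 70%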
Target sequence (P26447 whole entry, looked up): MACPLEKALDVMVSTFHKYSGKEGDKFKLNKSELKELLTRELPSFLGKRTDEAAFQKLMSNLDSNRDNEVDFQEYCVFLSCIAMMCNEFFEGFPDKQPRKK
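Assay system: human S100A4 monomer with TAMRA-labelled myosin IIA peptide / Buffer or medium: Calcium-containing HEPES buffer, pH 7.2 / Reagent: TAMRA-labelled myosin IIA heavy-chain peptide probe, 5 nM / Compound: one dose per compound / Timing: polarization read 5 min after assay mix addition, stable 5–60 min / Benchmarks: neutral control DMSO, positive control TFP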
Statin myotox sup: suppressors of statin myotoxicity in C2C12 myotubes, primary screen, cell-based, single point, plate reader; C2C12 myotubes + simvastatin, ATP luminescence, 48 h; scaled: DMSO 0, geranylgeraniol control 100; rescue of ATP level, % at 7.49 µM; hit rate 0.78% among 330,000;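 active = mean ATP rescue above about 67%, or every replicate alone reaching that limit, limit read from the data, passing the limit was not always enough; inconclusive = no clear call, values can overlap the other calls; inactive = mean under the limit and some replicate under it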;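 also: myotubes were challenged with 10 µM simvastatin during compound exposure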
PGC1a acetyl inh: inhibitors of PGC1a acetylation signal, primary screen, cell-based, U2OS, AlphaScreen, inhibitor mode. AlphaScreen anti-acetyl-lysine; with virally co-expressed GCN5 acetyltransferase. inhibition, % at 15.6 µM. hit rate 0.17% among 350,000;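 active = every replicate shows inhibition of at least 40%; inconclusive = mean inhibition at least 40% but some replicate below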
Hits are given with their value; . = inactive; ? = inconclusive; / = no result given; ! = a repeat was not active.

SMILES	rRNA inh HTS	SIRT5 inh	Cneo AK release	S100A4 inh HTS	Statin myotox sup	PGC1a acetyl inh
O=C(O)c1ccccc1NS(=O)(=O)c1ccc(N/N=C/c2cccc(O)c2O)c([N+](=O)[O-])c1	/	.	.	.	.	.
CN(C)c1ccc(P(=O)(OCc2ccccc2)C(O)c2ccc(Cl)cc2)cc1 (stereo not drawn)	.	.	.	.	.	.
C[C@H]1CCCCO[C@H](CN(C)C(=O)Nc2ccc(C(F)(F)F)cc2)[C@@H](C)CN([C@@H](C)CO)C(=O)c2cc(NC(=O)Nc3ccc(F)cc3)ccc2O1	.	17	.	.	.	.
COc1cc(OC)cc(C(=O)N2c3ccc(F)cc3CCC2C)c1 (stereo not drawn)	/	/	.	/	90.1	.
C[C@@H]1CN([C@H](C)CO)C(=O)c2cccc(NS(=O)(=O)c3cccs3)c2O[C@H]1CN(C)Cc1ccccc1	.	26!	.	.	.	.
CCCS(=O)(=O)c1ccc(COC(=O)c2cccc(NC(=O)C(C)C)c2)cc1	-39	.	/	.	/	.
O=C(NC1CCCC1)N[C@@H]1CC[C@H](CC(=O)N2CCOCC2)O[C@H]1CO	.	25	.	.	.	.
COCC(=O)Nc1ccc2c(c1)C(=O)N(C)[C@H]1CC[C@H](CC(=O)Nc3ccccc3OC)O[C@@H]1CO2	/	.	.	.	.	.
CO[C@H]1CN(C)C(=O)c2ccc(NS(=O)(=O)CC(F)(F)F)cc2OC[C@H](C)N(C)C[C@@H]1C	.	25	/	.	/	.
CCCOc1ccc(/C=c2\sc3nc(-c4ccco4)nn3c2=O)cc1OCC	/	/	.	/	98.4	.
Cc1cc(C)c(S(=O)(=O)N2CCN=C2c2ccccc2)cc1C	/	/	.	/	99	.
CCNC(=O)C[C@H]1CC[C@H]2[C@H](COc3ccc(NC(=O)Nc4cccc(OC)c4)cc3C(=O)N2C)O1	.	/	.	/	.	.
COc1ccc(CN(C)C(=O)COC(=O)c2c(-c3ccccc3Cl)noc2C)cc1	-27	.	.	.	.	/
O=C(C1CCC1)N1C[C@H]2[C@@H](c3ccccc31)[C@H](CO)N2S(=O)(=O)c1ccccc1	.	.	.	.	.	.
CN(C)S(=O)(=O)c1cccc(NC(=O)c2cc3c(cc2Cl)N2CCCCCC2=NS3(=O)=O)c1	.	.	/	.	/	/
CC[n+]1c(-c2ccccc2)csc1Nc1c(C)n(C)n(-c2ccccc2)c1=O	.	21	/	.	/	.
CCOC(=O)c1[nH]c2ccc(Br)cc2c1NC(=O)CCN1CCN(C(=O)OCC)CC1	/	/	.	/	104	.
O=C(Nc1ccc(N2CCN(C(=O)c3ccco3)CC2)cc1)c1ccc(F)cc1	/	/	.	/	.	.
CO[C@@H]1CN(C)C(=O)c2cc(NC(=O)C3CCCC3)ccc2OC[C@@H](C)N(Cc2nccs2)C[C@H]1C	.	.	.	.	.	/
C[C@@H]1CN([C@@H](C)CO)C(=O)c2cccc(NS(=O)(=O)c3cn(C)cn3)c2O[C@H]1CN(C)C(=O)Nc1cccc2ccccc12	.	29	.	.	.	.
Cc1noc(C)c1NC(=O)N(C)C[C@H]1Oc2ccc(NC(=O)CCCN(C)C)cc2CC(=O)N([C@@H](C)CO)C[C@@H]1C	.	.	.	.	.	.
Cc1ccc2nc(SCC(=O)Nc3ccc4c(c3)OCCO4)[nH]c2c1	/	/	.	/	.	.
O=C1CC(c2ccncc2)c2cc3c(cc2N1)OCCO3 (stereo not drawn)	/	/	.	/	126	.
CSc1ccccc1NS(=O)(=O)c1ccc2c(c1)OCCO2	.	.	.	.	91.5	.
CCCn1c(SCC(=O)Nc2nccs2)nnc1-c1cccnc1	/	/	.	/	.	.
SMILES	rRNA inh HTS	SIRT5 inh	Cneo AK release	S100A4 inh HTS	Statin myotox sup	PGC1a acetyl inh
COc1ccccc1C#Cc1ccc([C@H]2[C@@H](C#N)N(C(=O)C3CCC3)[C@H]2CO)cc1	.	.	.	.	.	.
O=C(C1CCC1)N1CCCc2cc(S(=O)(=O)N3CCN(c4ccccc4)CC3)ccc21	.	.	.	.	149	.
Cc1nn(-c2ccccc2)c(Cl)c1/C=C1\SC(=S)NC1=O	/	/	/	/	/	.
O=C(Nc1ccc(F)cc1)N[C@@H]1CC[C@H](CCn2cc(C3(O)CCCC3)nn2)O[C@H]1CO	.	.	.	.	.	.
COCC#Cc1ccc2c(c1)O[C@H](CN(C)CC1CCCC1)[C@@H](C)CN([C@H](C)CO)S2(=O)=O	.	.	.	.	.	.
O=C(COC(=O)/C=C/c1ccc(OC(F)F)cc1)NC1CCCCCC1	-18.1	/	.	.	.	.
CC(C)Oc1cccc(C(=O)C2CCCN(C(=O)c3cc(C(F)(F)F)[nH]n3)C2)c1 (stereo not drawn)	-28.9	.	.	.	.	.
C[C@@H]1CN([C@@H](C)CO)S(=O)(=O)c2ccc(C#Cc3ccccn3)cc2O[C@H]1CN(C)Cc1ccccc1	.	.	100.5	.	.	.
O=C([C@H]1N[C@H]2c3ccc(-c4ccccc4F)c(=O)n3C[C@H]2[C@@H]1CO)N1CCc2ccccc2C1	.	.	.	.	.	/
O=C(Nc1cccc(Cl)c1)OC1CCCCc2cccnc21 (stereo not drawn)	-24	.	/	.	/	/
O=C(OC(c1ccccc1)c1nccc2ccccc12)c1ccccc1 (stereo not drawn)	.	.	.	.	.	/
Cc1ccc(S(=O)(=O)N[C@H]2CC[C@H](CCNC(=O)c3ccccc3F)O[C@H]2CO)cc1	.	.	.	.	.	.
Cc1ccc(S(=O)(=O)Nc2ccc3c(c2)C(=O)N([C@H](C)CO)C[C@@H](C)[C@@H](CN(C)Cc2ccccc2)O3)cc1	.	.	.	.	.	.
CO[C@H]1CN(C)C(=O)c2cc(NC(=O)Nc3cc(F)ccc3F)ccc2OC[C@@H](C)N(C(=O)c2cnccn2)C[C@@H]1C	.	/	.	.	.	.
Cc1nc(NC2CCCCC2)c2nnn(Cc3ccccc3Cl)c2n1	.	.	.	.	.	.
COc1cccc(NC(=O)N(C)C[C@@H]2Oc3ncc(C#Cc4ccc(F)cc4)cc3C(=O)N([C@H](C)CO)C[C@@H]2C)c1	.	.	.	.	.	.
O=C(CNS(=O)(=O)c1ccc(Br)s1)N1CCN(c2ncccn2)CC1	/	/	.	/	150	.

Screening results deposited in PubChem by Broad Institute.
